Test results: paper PMC10655810 (Journal of Agricultural and Food Chemistry, 2023)

What was measured:
RmuAP1CD = experiment: Effects of chemicals; assay type: biochemical, Rhodotorula mucilaginosa; conditions: same test as Table 1; preincubation 37 °C, 3 h; BSA, pH 2.5
How it was run: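 Residual activity was then measured with 10 μg enzyme and 5 mg BSA per 1 mL at pH 2.5 for 1–1.5 h. The reaction was stopped with cold TCA (10% w/v final), centrifuged, and supernatant A280 read. Triplicate.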

pepsin = pepsin (Sus scrofa, UniProt P00791); experiment: biochemical; design: species or system porcine; conditions: for Proteolytic activity of pepsin (residual activity): pH 2.5
Sequence of pepsin (P00791 60-385): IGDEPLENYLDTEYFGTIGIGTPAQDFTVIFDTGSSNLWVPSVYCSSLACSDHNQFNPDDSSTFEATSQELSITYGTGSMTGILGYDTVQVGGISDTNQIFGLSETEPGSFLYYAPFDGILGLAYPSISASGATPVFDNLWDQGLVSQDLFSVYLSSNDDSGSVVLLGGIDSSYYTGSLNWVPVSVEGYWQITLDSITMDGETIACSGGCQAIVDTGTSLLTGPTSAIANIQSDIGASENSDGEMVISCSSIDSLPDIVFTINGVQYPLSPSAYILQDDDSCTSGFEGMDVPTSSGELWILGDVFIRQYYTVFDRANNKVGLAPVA

BSA = conditions: cited from earlier work
[1] = BSA denatured by 10 min preincubation at pH 0.8

Compound: O=C(O)CN(CCN(CC(=O)O)CC(=O)O)CC(=O)O [EDTA, ethylenediaminetetraacetic acid]
- Effect on the proteolytic activity of RmuAP1CD (in words) (RmuAP1CD): unaffected
- remaining activity at 5000 µM (pepsin; pH 2.5, read-out: Proteolytic activity of pepsin (residual activity)): 95 ± 2.5%

Compound: Triton X-100
- Effect on the proteolytic activity of RmuAP1CD (in words) (RmuAP1CD): moderately inhibited

Compound: O=S(=O)(F)Cc1ccccc1 [PMSF, phenylmethylsulfonyl fluoride]
- Effect on the proteolytic activity of RmuAP1CD (in words) (RmuAP1CD): unaffected

Compound: pepstatin A
- Effect on the proteolytic activity of RmuAP1CD (in words) (RmuAP1CD): drastically inhibited

Compound: CCCCCCCCCCCCOS(=O)(=O)[O-].[Na+] [SDS, sodium dodecyl sulfate]
- Effect on the proteolytic activity of RmuAP1CD (in words) (RmuAP1CD): moderately inhibited
- Proteolytic activity of pepsin (residual activity) (pepsin): 30 ± 4.0%

Compound: OCCS [β-ME, β-mercaptoethanol]
- Effect on the proteolytic activity of RmuAP1CD (in words) (RmuAP1CD): did not influence the peptidase activity
- Proteolytic activity of pepsin (residual activity) (pepsin): 90 ± 1.0%

Compound: pepsin
- Activity of pepsin on HCl-denatured BSA at pH 4.5 (BSA; [1]): 65%
- pH of peak activity of pepsin on HCl-denatured BSA (BSA; [1]): 3.0
- Optimum pH of pepsin for BSA (BSA; native BSA, pH 1.0 to 5.5): about 1.7
- Activity of pepsin on BSA at pH 4.0, of its peak value (BSA; native BSA): 10%
